Laboratory results reported in ChEMBL document CHEMBL1137942, “Design, synthesis, and biological activity of novel, potent, and selective (benzoylaminomethyl)thiophene sulfonamide inhibitors of c-Jun-N-terminal kinase” (J Med Chem, 2004).
pIC50: −log10 of the molar value.

Tests used:
[1] = target: Protein kinase C alpha type (Homo sapiens) (UniProt P17252); assay: Percentage activity of human PKC alpha -His in the presence of 10 uM of compound and 10 uM of ATP in comparison with control
[2] = target: Tyrosine-protein kinase CSK (Homo sapiens) (UniProt P41240); assay: Percentage activity of human CSK in the presence of 10uM of compound and 10uM of ATP in comparison with control
[3] = target: Serine/threonine-protein kinase Chk2 (Homo sapiens) (UniProt O96017); assay: Percentage activity of human CHK2 in the presence of 10 uM of compound and 10 uM of ATP in comparison with control
[4] = target: Tyrosine-protein kinase Blk (Mus musculus) (UniProt P16277); assay: Percentage activity of mouse Blk in the presence of 10 uM of compound and 10 uM of ATP in comparison with control
Sequence of Tyrosine-protein kinase Blk (Mus musculus) (P16277 whole entry): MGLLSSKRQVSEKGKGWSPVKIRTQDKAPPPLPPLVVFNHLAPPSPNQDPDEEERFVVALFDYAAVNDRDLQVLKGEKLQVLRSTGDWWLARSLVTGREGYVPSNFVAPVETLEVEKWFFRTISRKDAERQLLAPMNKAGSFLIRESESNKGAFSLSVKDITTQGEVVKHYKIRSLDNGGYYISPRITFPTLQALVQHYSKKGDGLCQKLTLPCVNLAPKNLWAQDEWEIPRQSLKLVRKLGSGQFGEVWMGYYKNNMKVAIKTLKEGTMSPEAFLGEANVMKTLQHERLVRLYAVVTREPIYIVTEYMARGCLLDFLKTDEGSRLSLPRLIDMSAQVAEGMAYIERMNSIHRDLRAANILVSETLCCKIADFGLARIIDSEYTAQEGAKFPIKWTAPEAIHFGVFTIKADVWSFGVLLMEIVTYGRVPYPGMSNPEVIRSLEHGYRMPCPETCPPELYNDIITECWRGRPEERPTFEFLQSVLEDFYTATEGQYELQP

[5] = target: Insulin receptor (Homo sapiens) (UniProt P06213); assay: Percentage activity of human IR in the presence of 10 uM of compound and 10 uM of ATP in comparison with control
Sequence of Insulin receptor (Homo sapiens) (P06213 28-758 limits assumed): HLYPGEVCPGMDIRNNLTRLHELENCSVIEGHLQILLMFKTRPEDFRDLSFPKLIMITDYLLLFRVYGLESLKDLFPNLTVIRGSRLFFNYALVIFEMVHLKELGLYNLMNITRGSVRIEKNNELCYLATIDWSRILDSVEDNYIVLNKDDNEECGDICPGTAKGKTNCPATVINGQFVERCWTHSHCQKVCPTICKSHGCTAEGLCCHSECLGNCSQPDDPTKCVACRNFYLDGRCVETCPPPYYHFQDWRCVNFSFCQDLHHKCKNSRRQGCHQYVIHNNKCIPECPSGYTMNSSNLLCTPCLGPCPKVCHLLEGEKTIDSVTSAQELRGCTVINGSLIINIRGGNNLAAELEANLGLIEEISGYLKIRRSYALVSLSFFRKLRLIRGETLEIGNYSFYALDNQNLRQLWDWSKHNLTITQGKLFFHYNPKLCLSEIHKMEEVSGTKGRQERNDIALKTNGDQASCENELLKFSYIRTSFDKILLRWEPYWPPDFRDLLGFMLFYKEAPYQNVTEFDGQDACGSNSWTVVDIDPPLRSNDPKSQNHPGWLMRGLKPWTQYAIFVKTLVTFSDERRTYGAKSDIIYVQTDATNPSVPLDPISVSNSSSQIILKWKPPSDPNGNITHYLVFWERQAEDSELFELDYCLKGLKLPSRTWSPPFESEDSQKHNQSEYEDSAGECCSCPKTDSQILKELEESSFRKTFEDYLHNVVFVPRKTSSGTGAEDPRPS
Sequence of Insulin receptor (Homo sapiens) (P06213 763-1382 limits assumed): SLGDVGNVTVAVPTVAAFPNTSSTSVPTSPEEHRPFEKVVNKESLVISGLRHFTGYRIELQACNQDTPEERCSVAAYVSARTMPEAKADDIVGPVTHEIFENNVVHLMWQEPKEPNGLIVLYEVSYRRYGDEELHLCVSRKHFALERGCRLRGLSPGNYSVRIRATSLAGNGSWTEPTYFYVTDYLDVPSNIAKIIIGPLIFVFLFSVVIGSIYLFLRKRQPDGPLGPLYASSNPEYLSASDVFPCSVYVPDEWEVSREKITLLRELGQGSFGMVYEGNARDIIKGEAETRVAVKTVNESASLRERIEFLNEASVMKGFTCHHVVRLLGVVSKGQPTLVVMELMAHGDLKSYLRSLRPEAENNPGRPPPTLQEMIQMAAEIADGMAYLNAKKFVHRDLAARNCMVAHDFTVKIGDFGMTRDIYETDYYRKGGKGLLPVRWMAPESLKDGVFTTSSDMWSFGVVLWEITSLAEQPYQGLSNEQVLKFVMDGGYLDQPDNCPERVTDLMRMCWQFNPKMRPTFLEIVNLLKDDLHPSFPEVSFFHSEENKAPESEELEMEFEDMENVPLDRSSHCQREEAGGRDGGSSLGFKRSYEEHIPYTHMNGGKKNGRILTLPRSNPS

[6] = target: Serine/threonine-protein kinase Chk1 (Homo sapiens) (UniProt O14757); assay: Percentage activity of human CHK1 in the presence of 10 uM of compound and 10 uM of ATP in comparison with control
Sequence of Serine/threonine-protein kinase Chk1 (Homo sapiens) (O14757 whole entry): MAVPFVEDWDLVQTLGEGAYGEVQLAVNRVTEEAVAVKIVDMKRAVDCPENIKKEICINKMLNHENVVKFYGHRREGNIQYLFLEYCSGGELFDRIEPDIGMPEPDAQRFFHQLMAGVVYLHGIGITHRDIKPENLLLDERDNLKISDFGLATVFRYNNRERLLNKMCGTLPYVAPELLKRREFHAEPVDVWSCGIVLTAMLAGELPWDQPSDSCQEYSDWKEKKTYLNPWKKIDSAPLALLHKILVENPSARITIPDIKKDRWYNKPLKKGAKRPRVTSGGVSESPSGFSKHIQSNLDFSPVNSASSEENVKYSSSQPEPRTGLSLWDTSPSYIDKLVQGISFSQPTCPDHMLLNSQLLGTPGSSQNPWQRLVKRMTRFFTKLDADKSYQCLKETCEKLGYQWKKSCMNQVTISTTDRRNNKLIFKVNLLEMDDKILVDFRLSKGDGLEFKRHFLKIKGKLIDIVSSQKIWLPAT

[7] = target: Dual specificity mitogen-activated protein kinase kinase 6 (Homo sapiens) (UniProt P52564); assay: Percentage activity of human MKK6 in the presence of 10 uM of compound and 10 uM of ATP in comparison with control
[8] = target: Protein kinase C gamma type (Homo sapiens) (UniProt P05129); assay: Percentage activity of human PKC gamma in the presence of 10 uM of compound and 10 uM of ATP in comparison with control
[9] = target: Aurora kinase A (Homo sapiens) (UniProt O14965); assay: Percentage activity of human Aurora-A in the presence of 10 uM of compound and 10 uM of ATP in comparison with control
[10] = target: Dual specificity mitogen-activated protein kinase kinase 4 (Mus musculus) (UniProt P47809); assay: Percentage activity of mouse MKK4 in the presence of 10 uM of compound and 10 uM of ATP in comparison with control
[11] = target: Ribosomal protein S6 kinase (P70S6K) (Homo sapiens) (UniProt Q9UBS0+P23443); assay: Percentage activity of human p70S6K in the presence of 10 uM of compound and 10 uM of ATP in comparison with control; type: protein-complex assay
[12] = target: Ribosomal protein S6 kinase alpha-3 (Homo sapiens) (UniProt P51812); assay: Percentage activity of human Rsk3 in the presence of 10uM of compound and 10uM of ATP in comparison with control
[13] = target: Tyrosine-protein kinase Fes/Fps (Homo sapiens) (UniProt P07332); assay: Percentage activity of human Fes in the presence of 10 uM of compound and 10 uM of ATP in comparison with control
Sequence of Tyrosine-protein kinase Fes/Fps (Homo sapiens) (P07332 whole entry): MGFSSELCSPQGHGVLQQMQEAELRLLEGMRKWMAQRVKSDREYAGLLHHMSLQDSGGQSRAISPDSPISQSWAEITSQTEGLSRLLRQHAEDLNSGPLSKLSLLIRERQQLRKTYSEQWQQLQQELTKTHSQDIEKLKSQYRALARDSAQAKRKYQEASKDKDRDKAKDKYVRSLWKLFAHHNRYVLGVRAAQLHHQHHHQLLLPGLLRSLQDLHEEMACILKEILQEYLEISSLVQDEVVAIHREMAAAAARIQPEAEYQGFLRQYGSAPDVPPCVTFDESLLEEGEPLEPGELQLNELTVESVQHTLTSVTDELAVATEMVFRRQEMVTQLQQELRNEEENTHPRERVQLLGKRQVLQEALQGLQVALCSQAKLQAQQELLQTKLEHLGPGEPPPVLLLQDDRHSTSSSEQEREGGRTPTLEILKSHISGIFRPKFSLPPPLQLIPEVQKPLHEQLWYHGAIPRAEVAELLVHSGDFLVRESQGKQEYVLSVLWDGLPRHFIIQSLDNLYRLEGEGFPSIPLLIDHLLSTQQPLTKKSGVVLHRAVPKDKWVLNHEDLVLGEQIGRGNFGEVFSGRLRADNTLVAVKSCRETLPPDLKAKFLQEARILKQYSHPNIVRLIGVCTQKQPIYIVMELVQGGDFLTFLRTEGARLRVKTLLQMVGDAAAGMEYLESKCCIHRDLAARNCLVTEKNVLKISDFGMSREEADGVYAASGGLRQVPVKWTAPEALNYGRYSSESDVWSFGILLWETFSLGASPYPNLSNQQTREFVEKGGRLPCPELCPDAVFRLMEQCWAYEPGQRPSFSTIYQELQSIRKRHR

[14] = target: BDNF/NT-3 growth factors receptor TrkB (Homo sapiens) (UniProt Q16620); assay: Percentage activity of human TrkB in the presence of 10 uM of compound and 10 uM of ATP in comparison with control
[15] = target: Insulin-like growth factor 1 receptor (Homo sapiens) (UniProt P08069); assay: Percentage activity of human IGF-1R in the presence of 10 uM of compound and 10 uM of ATP in comparison with control
[16] = target: Cyclin-dependent kinase 7/ cyclin H (Homo sapiens) (UniProt P51946+P50613); assay: Percentage activity of human CDK7 with cyclin H/MAT1) in the presence of 10 uM of compound and 10 uM of ATP in comparison with control; type: protein-complex assay
[17] = target: Mitogen-activated protein kinase 9 (Homo sapiens, UniProt P45984); assay: Inhibition of human JNK2
Procedure, shortened: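 Radiometric SPA kinase assay: 0.5 µg recombinant preactivated GST-JNK2, 1 µg biotinylated GST-c-Jun, and 2 µM [33P]γ-ATP (2 nCi/µL). Buffer was 50 mM Tris-HCl pH 8.0, 10 mM MgCl2, 1 mM DTT and 100 µM NaVO4, with or without inhibitor, 120 min at rt. Stopped with streptavidin SPA beads, 5 mM EDTA, 0.1% Triton X-100 and 50 µM ATP in PBS; 60 min. Beads were centrifuged, washed, and counted by scintillation.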

[18] = target: Tyrosine-protein kinase Lyn (Homo sapiens) (UniProt P07948); assay: Percentage activity of human Lyn in the presence of 10 uM of compound and 10 uM of ATP in comparison with control
[19] = target: MAP kinase-activated protein kinase 5 (Homo sapiens) (UniProt Q8IW41); assay: Percentage activity of human PRAK in the presence of 10 uM of compound and 10 uM of ATP in comparison with control
[20] = target: Platelet-derived growth factor receptor beta (Homo sapiens) (UniProt P09619); assay: Percentage activity of human PDGFR beta in the presence of 10 uM of compound and 10 uM of ATP in comparison with control
[21] = target: Ribosomal protein S6 kinase alpha-5 (Homo sapiens) (UniProt O75582); assay: Percentage activity of human MSK1 in the presence of 10 uM of compound and 10 uM of ATP in comparison with control
Sequence of Ribosomal protein S6 kinase alpha-5 (Homo sapiens) (O75582 whole entry, looked up): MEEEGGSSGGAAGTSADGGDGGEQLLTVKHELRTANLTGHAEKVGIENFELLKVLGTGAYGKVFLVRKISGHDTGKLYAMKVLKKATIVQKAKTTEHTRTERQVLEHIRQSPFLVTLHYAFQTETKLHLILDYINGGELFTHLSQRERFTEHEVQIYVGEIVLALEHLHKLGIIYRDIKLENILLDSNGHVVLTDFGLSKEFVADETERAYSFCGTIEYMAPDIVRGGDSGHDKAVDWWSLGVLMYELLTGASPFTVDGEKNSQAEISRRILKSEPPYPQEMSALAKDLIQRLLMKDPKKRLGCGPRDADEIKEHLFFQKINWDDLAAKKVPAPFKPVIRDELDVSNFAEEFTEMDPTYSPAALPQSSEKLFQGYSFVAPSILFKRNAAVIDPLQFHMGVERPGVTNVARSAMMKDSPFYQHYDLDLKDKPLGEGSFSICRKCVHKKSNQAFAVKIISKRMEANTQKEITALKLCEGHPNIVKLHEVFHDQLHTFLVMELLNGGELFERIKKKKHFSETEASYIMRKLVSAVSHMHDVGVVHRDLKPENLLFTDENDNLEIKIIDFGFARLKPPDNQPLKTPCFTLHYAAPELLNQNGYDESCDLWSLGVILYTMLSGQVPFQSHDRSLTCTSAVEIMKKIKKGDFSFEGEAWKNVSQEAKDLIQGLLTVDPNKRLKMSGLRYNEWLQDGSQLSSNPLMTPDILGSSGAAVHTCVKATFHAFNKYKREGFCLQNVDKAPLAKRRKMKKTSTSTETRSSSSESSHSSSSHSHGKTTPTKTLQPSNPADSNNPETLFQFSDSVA

[22] = target: Platelet-derived growth factor receptor (Homo sapiens) (UniProt P09619+P16234); assay: Percentage activity of human PDGFR alpha in the presence of 10 uM of compound and 10 uM of ATP in comparison with control; type: protein-complex assay
[23] = target: Mitogen-activated protein kinase 10 (Homo sapiens) (UniProt P53779); assay: Percentage activity of human JNK3 in the presence of 10 uM of compound and 10 uM of ATP in comparison with control
[24] = target: RAF proto-oncogene serine/threonine-protein kinase (Homo sapiens) (UniProt P04049); assay: Percentage activity of human c-RAF in the presence of 10 uM of compound and 10 uM of ATP in comparison with control
[25] = target: Serine/threonine-protein kinase Sgk1 (Homo sapiens) (UniProt O00141); assay: Percentage activity of human SGK in the presence of 10 uM of compound and 10 uM of ATP in comparison with control
Sequence of Serine/threonine-protein kinase Sgk1 (Homo sapiens) (O00141 whole entry): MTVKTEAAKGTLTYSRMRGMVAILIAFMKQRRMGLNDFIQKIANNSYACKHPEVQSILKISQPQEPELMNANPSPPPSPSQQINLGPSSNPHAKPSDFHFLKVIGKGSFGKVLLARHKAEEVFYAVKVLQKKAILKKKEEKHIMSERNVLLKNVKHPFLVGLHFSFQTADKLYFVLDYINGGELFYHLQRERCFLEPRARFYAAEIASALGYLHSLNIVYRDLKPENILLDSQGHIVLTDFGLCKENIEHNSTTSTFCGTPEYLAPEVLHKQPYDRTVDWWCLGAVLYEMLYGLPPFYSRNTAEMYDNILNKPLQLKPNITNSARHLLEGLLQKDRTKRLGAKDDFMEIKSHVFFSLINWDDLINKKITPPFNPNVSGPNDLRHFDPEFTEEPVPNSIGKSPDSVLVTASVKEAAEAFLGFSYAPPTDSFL

[26] = target: RAC-alpha serine/threonine-protein kinase (Homo sapiens) (UniProt P31749); assay: Percentage activity of human PKB alpha in the presence of 10 uM of compound and 10 uM of ATP in comparison with control
Sequence of RAC-alpha serine/threonine-protein kinase (Homo sapiens) (P31749 whole entry): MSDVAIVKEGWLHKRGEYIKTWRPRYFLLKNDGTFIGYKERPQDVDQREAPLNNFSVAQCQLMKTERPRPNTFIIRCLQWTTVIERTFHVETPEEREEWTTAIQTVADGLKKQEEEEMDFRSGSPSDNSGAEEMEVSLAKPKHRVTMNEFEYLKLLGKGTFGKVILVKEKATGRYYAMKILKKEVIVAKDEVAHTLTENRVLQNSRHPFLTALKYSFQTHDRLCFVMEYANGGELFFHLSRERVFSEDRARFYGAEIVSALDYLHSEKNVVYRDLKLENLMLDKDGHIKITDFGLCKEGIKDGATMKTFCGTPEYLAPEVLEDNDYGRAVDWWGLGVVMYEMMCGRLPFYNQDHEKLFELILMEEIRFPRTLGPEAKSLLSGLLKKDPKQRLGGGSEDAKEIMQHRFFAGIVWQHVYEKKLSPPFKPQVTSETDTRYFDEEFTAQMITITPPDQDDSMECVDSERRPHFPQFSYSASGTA

## O=C(NCc1ccc(S(=O)(=O)N2CCC(n3nnc4ccccc43)CC2)s1)c1ccc(Cl)cc1
[1]
  Activity: 101%
[2]
  Activity: 130%
[3]
  Activity: 75%
[4]
  Activity: 78%
[5]
  Activity: 103%
[6]
  Activity: 130%
[7]
  Activity: 106%
[8]
  Activity: 79%
[9]
  Activity: 79%
[10]
  Activity: 112%
[11]
  Activity: 77%
[12]
  Activity: 97%
[13]
  Activity: 134%
[14]
  Activity: 83%
[15]
  Activity: 108%
[16]
  Activity: 94%
[17]
  pIC50: 6.19
[18]
  Activity: 89%
[19]
  Activity: 74%
[20]
  Activity: 91%
[21]
  Activity: 86%
[22]
  Activity: 103%
[23]
  Activity: 6%
[24]
  Activity: 93%
[25]
  Activity: 67%
[26]
  Activity: 51%
